# Data reported in ChEMBL document CHEMBL1122411 (J Med Chem, 1983).
# Tests used:
# [1] = organism: Mus musculus; test: Percentage increase in life span after 10-22 days; format: functional
# In short: (§1)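 Male B6D2F1J mice (20–25 g), randomized after i.p. inoculation with 10^5 L1210 ascitic leukemia cells on day 0. Drug in water, pH 7.5–8.0, given i.p. on a q2d×5, qd×9 (from day 1) or b.i.d.×10 schedule; 5 mice per group. %ILS = [(T/C) − 1]100 from median survival days of treated versus control mice. Range is survival days.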
# [2] = organism: Mus musculus; test: Percentage increase in life span after 10-23 days; format: functional; in short: as §1
# [3] = system: Mus musculus; test: Toxicity in mice after 10-22 days at a dose of 40 mg/kg/day; value is 15/9; format: functional
# [4] = system: Mus musculus; test: Weight change on day 7 in L1210 Lymphoid Leukemia in mice at a dose of 40 mg/kg/day (qdx9); format: functional
# In short: (§2)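 Male B6D2F1J mice (20–25 g) were inoculated i.p. with 10⁵ L1210 ascites cells on day 0 and randomized into groups of 5. Drug in water at pH 7.5–8.0 was given i.p. daily for 9 days (qd×9) from day 1. Animals were weighed after 7 days, and the % body-weight change was recorded under a standard NCI protocol.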
# [5] = target: Dihydrofolate reductase (Lactobacillus casei) (UniProt P00381); conditions: Lacticaseibacillus casei
# [6] = system: Mus musculus; test: Toxicity in mice after 12-20 days at a dose of 4 mg/kg/day; value is 13/8.5; format: functional
# [7] = system: Mus musculus; test: Weight change on day 7 in L1210 Lymphoid Leukemia in mice at a dose of 8 mg/kg/day (1dx9); format: functional; in short: as §2
# [8] = target: T1, Dihydrofolate reductase (Mus musculus) (UniProt P00375); test: Binding affinity to Dihydrofolate reductase of L1210 cell line using [H]MTX as radioligand; format: cell-based
# T1 sequence (whole entry): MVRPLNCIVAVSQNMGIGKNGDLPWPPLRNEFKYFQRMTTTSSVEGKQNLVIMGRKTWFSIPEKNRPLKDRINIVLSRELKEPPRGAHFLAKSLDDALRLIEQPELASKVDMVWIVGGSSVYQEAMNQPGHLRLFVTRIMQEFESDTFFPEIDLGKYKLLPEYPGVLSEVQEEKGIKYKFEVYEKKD
# In short: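 Competitive [³H]MTX binding to dihydrofolate reductase from L1210 leukemia. Ascites cells from tumor-bearing mice were washed and lysed before use. The assay ran at 37 °C in 0.1 M potassium phosphate, pH 6.8. ID₅₀ was read as inhibition of radioligand binding, with MTX included in each experiment.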
# [9] = organism: Mus musculus; test: Percentage increase in life span after 13-18 days; format: functional; in short: as §1
# [10] = system: Mus musculus; test: Toxicity in mice after 13-18 days at a dose of 20 mg/kg/day; value is 13/9; format: functional
# [11] = system: Mus musculus; test: Toxicity in mice after 10-24 days at a dose of 20 mg/kg/day; value is 18/9; format: functional
# [12] = system: Mus musculus; test: Toxicity in mice after 14-22 days at a dose of 8 mg/kg/day; value is 14/8.5; format: functional
# [13] = target: T1, Dihydrofolate reductase (Mus musculus); test: Binding affinity to Dihydrofolate reductase of L1210/R71 using spectrophotometric assay
# In short: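 The enzyme was isolated from MTX-resistant L1210/R71 cultured cells and purified on MTX-agarose. The assay measured ΔA340 at 22 °C in 0.1 M Tris, pH 7.0, with 62 nM enzyme. Enzyme was preincubated 2 min with inhibitor and NADPH, and dihydrofolate was then added to start the reaction. ID₅₀ determined.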
# [14] = system: Mus musculus; test: Toxicity in mice after 11-16 days at a dose of 2 mg/kg/day; value is 12/8.5; format: functional
# [15] = system: L1210; test: Cytotoxicity against L1210 cells; format: functional; conditions: Mus musculus, read-out: ID50 (the source's name)
# [16] = Tested for substrate activity of compound for Carboxypeptidase G1; parameters: species or system Mus musculus
# In short: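 Cleavage by carboxypeptidase G₁ was followed as the A320 change on release of the pteroate. Conditions were 37 °C in 0.05 M potassium phosphate, pH 6.7, with 100 μM ZnSO₄. Enzyme was diluted in 1% BSA to give ΔA320 of 0.02–0.2/min. Km and Vmax came from Lineweaver-Burk plots. Ki came from competitive runs varying analogue against fixed MTX, or vice versa.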
# [17] = organism: Mus musculus; test: Percentage increase in life span after 11-16 days; format: functional; in short: as §1
# [18] = organism: Mus musculus; test: Percentage increase in life span after 10-24 days; format: functional; in short: as §1
# [19] = system: Mus musculus; test: Weight change on day 7 in L1210 Lymphoid Leukemia in mice at a dose of 2 mg/kg/day (1dx9); format: functional
# In short: (§3)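 Male B6D2F₁J mice (20–25 g) bearing ip L1210 ascites (10⁵ cells, day 0) were used, 5 per group. Drug was given ip in water at pH 7.5–8.0 from day 1 on q2d×5, qd×9 or b.i.d.×10 schedules. Animals were weighed after 7 days and percent weight change recorded.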
# [20] = organism: Mus musculus; test: Percentage increase in life span after 14-22 days; format: functional; in short: as §1
# [21] = system: Mus musculus; test: Weight change on day 7 in L1210 Lymphoid Leukemia in mice at a dose of 20 mg/kg/day (qdx5); format: functional; conditions: in the assay text read “q2dx5” for “qdx5”; in short: as §3
# [22] = target: T1, Dihydrofolate reductase (Mus musculus)
# [23] = system: Carboxypeptidase G1 (Pseudomonas); test: Tested for substrate activity of compound for Carboxypeptidase G1
# [24] = organism: Mus musculus; test: Percentage increase in life span after 12-20 days; format: functional; in short: as §1
# [25] = system: Mus musculus; test: Weight change on day 7 in L1210 Lymphoid Leukemia in mice at a dose of 20 mg/kg/day (qdx9); format: functional; in short: as §3
# [26] = target: Dihydrofolate reductase (Lactobacillus casei) (UniProt P00381); conditions: Lacticaseibacillus casei; remark: listed apart in the source
# [27] = system: Mus musculus; test: Toxicity in mice after 10-23 days at a dose of 40 mg/kg/day; value is 21/9; format: functional
# [28] = system: Mus musculus; test: Weight change on day 7 in L1210 Lymphoid Leukemia in mice at a dose of 4 mg/kg/day (1dx9); format: functional; in short: as §3
# Chain of Dihydrofolate reductase (Lactobacillus casei) (P00381 whole entry): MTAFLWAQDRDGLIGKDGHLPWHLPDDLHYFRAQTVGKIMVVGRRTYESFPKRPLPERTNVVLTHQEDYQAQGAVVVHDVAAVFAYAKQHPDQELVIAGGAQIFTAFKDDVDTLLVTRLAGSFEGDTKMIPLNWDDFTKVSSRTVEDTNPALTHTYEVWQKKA
smiles,measurement,setting,value
CN(Cc1cnc2nc(N)nc(N)c2n1)c1ccc(C(=O)NC(CCCCC(=O)O)C(=O)O)cc1 (centres undefined),ILS,[1],67%
same,ILS,[2],133%
same,T/C,[3],15
same,Weight change,[4],-4%
same,ID50,[5],0.0063 µM
same,T/C,[6],13
same,Weight change,[7],4%
same,ID50,[8],0.0028 µM
same,ILS,[9],44%
same,T/C,[10],13
same,T/C,[11],18
same,T/C,[12],14
same,ID50,[13],0.039 µM
same,T/C,[14],12
same,IC50,[15],0.01 µM
same,Ki,[16],22 µM
same,ILS,[17],41%
same,ILS,[18],100%
same,Weight change,[19],10%
same,ILS,[20],65%
same,Weight change,[21],6%
same,ID50,[22],0.0069 µM
same,Km,[23],481 µM
same,Vmax,[23],0.44 min⁻¹
same,ILS,[24],52%
same,Weight change,[25],-2%
same,ID50,[26],0.018 µM
same,T/C,[27],21
same,Weight change,[28],4%
